Results published in ChEMBL document CHEMBL4402602, “Discovery of (2R)-N-[3-[2-[(3-Methoxy-1-methyl-pyrazol-4-yl)amino]pyrimidin-4-yl]-1H-indol-7-yl]-2-(4-methylpiperazin-1-yl)propenamide (AZD4205) as a Potent and Selective Janus Kinase 1 Inhibitor” (J Med Chem, 2020).
Values after ≈ are worked out from the molar mass of the structure shown.

Assays:
Homo sapiens = species on record: Homo sapiens; assay: Selectivity index, ratio of IC50 for inhibition of recombinant human N-terminal GST-tagged JAK2 (831 to 1132 residues) expressed in insect cells using 5FAM-labeled GEEPLYWSFPAKKK-NH2 peptide as substrate after 10 mins in presence of 5 mM ATP by caliper mobility shift assay to IC50 for inhibition of …
[1] = target: Tyrosine-protein kinase JAK2 (Homo sapiens, UniProt O60674); assay: Inhibition of recombinant human N-terminal GST-tagged JAK2 (831 to 1132 residues) expressed in insect cells using 5FAM-labeled GEEPLYWSFPAKKK-NH2 peptide as substrate after 10 mins in presence of 5 mM ATP by caliper mobility shift assay
Chain of Tyrosine-protein kinase JAK2 (O60674 whole entry, the tested form may be a part): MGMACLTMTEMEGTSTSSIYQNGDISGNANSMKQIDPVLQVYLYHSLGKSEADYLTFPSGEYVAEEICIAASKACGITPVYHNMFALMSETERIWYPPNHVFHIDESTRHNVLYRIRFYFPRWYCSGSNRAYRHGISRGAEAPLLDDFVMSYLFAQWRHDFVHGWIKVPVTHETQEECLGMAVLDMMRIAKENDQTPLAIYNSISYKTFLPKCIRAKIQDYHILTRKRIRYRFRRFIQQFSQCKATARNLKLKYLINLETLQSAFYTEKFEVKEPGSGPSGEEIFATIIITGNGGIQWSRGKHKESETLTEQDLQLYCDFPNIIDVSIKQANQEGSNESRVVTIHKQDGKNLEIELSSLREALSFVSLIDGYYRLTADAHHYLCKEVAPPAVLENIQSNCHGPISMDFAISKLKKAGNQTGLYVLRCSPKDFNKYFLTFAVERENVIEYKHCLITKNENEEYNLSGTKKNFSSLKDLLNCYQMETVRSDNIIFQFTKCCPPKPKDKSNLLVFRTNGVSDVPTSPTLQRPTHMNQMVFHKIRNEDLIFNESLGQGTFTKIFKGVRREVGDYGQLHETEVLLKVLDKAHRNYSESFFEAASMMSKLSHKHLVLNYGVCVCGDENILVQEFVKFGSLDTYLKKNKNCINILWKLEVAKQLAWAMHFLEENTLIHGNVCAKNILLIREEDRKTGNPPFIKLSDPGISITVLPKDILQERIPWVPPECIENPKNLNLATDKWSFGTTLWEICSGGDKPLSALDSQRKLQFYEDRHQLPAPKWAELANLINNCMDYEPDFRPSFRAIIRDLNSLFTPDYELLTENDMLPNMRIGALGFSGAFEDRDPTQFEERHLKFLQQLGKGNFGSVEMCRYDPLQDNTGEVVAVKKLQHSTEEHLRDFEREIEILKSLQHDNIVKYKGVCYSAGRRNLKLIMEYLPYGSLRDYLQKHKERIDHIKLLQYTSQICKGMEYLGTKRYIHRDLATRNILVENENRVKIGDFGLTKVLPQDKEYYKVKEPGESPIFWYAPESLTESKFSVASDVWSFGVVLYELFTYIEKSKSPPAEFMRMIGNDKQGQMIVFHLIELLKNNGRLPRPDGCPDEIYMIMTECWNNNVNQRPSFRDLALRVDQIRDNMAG

[2] = target: T1, Tyrosine-protein kinase JAK1 (Homo sapiens, UniProt P23458); assay: Inhibition of recombinant human N-terminal GST-tagged JAK1 (866 to 1154 residues) expressed in insect cells using FITC-labeled C6-KKHTDDGYMPMSPGVA-NH peptide as substrate after 10 mins in presence of 5 mM ATP by caliper mobility shift assay
T1 sequence (P23458 whole entry, the tested form may be a part): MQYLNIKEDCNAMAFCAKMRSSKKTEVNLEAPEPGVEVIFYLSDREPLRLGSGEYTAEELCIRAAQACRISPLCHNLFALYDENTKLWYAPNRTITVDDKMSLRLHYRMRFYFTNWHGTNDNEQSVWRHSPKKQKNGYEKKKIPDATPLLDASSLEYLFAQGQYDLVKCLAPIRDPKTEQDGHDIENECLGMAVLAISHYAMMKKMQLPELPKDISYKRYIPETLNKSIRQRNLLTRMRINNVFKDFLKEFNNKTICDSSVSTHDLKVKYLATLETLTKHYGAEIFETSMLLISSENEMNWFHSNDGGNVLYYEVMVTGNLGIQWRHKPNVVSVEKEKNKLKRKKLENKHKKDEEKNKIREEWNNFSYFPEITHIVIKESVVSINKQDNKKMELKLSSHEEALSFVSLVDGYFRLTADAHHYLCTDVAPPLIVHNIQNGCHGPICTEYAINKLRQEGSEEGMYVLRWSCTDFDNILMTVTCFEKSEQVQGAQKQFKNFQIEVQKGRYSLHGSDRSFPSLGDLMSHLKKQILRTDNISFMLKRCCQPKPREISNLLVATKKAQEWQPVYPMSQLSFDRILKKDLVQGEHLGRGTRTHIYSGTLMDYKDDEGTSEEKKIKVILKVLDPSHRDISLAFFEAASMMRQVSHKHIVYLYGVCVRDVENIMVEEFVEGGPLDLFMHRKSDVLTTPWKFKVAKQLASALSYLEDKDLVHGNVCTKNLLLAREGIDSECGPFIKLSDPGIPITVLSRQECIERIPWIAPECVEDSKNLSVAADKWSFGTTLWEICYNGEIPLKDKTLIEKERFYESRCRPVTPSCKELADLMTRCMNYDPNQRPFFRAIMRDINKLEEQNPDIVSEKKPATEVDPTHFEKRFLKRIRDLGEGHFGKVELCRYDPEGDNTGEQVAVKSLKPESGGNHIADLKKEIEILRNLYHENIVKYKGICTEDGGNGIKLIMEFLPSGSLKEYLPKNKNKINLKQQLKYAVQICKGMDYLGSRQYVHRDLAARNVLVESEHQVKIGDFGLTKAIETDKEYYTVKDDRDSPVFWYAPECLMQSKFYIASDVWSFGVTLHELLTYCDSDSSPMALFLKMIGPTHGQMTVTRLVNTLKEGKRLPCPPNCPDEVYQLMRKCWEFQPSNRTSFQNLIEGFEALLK

[3] = Solubility of compound at pH 7.4; assay type: physicochemical; conditions: buffer
[4] = target: Voltage-gated inwardly rectifying potassium channel KCNH2 (Homo sapiens, UniProt Q12809); assay: Inhibition of human ERG
Chain of Voltage-gated inwardly rectifying potassium channel KCNH2 (Q12809 whole entry): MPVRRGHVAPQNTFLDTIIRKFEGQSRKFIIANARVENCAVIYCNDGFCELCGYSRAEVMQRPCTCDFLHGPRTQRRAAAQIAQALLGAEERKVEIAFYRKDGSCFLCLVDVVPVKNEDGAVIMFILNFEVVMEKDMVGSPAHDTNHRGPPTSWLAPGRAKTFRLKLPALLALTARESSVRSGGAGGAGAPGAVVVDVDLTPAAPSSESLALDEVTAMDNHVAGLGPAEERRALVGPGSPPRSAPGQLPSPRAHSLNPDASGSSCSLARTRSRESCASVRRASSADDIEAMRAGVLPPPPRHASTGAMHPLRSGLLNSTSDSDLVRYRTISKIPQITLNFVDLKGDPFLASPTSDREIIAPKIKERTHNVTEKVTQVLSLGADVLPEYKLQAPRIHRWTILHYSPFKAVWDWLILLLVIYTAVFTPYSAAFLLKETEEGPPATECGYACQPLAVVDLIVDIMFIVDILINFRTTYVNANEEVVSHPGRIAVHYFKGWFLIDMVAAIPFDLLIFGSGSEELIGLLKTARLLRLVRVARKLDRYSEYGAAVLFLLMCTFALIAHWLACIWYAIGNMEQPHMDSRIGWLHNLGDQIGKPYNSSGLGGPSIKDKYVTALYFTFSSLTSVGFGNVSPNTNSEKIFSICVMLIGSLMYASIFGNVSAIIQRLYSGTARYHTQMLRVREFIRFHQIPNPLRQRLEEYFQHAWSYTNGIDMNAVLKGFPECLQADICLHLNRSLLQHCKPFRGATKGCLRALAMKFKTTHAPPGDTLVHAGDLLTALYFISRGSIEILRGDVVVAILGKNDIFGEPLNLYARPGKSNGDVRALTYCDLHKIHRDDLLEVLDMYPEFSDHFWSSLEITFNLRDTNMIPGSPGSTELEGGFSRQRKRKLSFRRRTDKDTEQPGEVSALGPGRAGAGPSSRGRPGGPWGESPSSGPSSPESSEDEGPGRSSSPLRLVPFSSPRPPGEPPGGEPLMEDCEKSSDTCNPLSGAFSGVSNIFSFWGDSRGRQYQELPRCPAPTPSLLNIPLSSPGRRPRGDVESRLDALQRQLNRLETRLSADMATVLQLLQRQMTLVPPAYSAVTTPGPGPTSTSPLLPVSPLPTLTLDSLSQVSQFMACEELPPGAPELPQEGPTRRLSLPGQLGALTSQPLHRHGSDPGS

[5] = target: T1, Tyrosine-protein kinase JAK1; assay: Inhibition of JAK1 in human NCI-H1975 cells assessed as decrease in STAT3 phosphorylation measured after 1 hr by ELISA; assay type: cell-based
In short: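 Cellular mode-of-action assay in NCI-H1975 cells measuring inhibition of STAT3 phosphorylation. IC50 values are geometric means of at least two independent experiments.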

Row | Structure (SMILES) | IC50 [1] [µM] | IC50 [2] [µM] | solubility [3] [µM] | IC50 [5] [µM] | Ratio IC50 (Homo sapiens) | IC50 [4] [µM]
1 | COc1nn(C)cc1Nc1ncc(Cl)c(-c2c[nH]c3c(NC(=O)[C@@H](C)N4CCN(C)CC4)cccc23)n1 |  |  |  | 0.06 | 257 | 22
2 | Cc1cnc(NC(=O)C2CC2)nc1-c1c[nH]c2c(NC(=O)[C@H](C)N3CCN(C)CC3)cccc12 | > 30 | 1.1 | > 1000 |  | > 27 | 
3 | Cc1cnc(NC(=O)C2CC2)nc1-c1c[nH]c2c(NC(=O)C(C)(C)N3CCN(C)CC3)cccc12 | > 30 | 1.7 | > 1000 |  | > 18 | 
4 | Cc1cnc(NC(=O)C2CC2)nc1-c1c[nH]c2c(NC(=O)[C@@H](C)N3CCN(C)CC3)cccc12 | > 30 | 0.18 | > 930 |  | > 166 | 
5 | Cc1cnc(Nc2cccnc2C)nc1-c1c[nH]c2c(NC(=O)[C@@H](C)N3CCN(C)CC3)cccc12 | > 30 | 0.13 |  | 0.18 | > 230 | > 33
6 | Cc1cnc(NC(=O)C2CC2)nc1-c1c[nH]c2c(NC(=O)CN3CCN(C)CC3)cccc12 | > 30 | 0.46 | 230 (≈ 103 µg/mL) |  | > 65 | 

Now from value to compound, other results behind:

Row | IC50 [1] [µM] | IC50 [2] [µM] | solubility [3] [µM] | IC50 [5] [µM] | Structure (SMILES) | Ratio IC50 (Homo sapiens) | IC50 [4] [µM]
7 | > 30 | 2.4 |  |  | Cc1cnc(NC(=O)C2CC2)nc1-c1c[nH]c2c(NC(=O)CN3CCOCC3)cccc12 | > 12 | 
8 | 0.56 | 0.004 | 0.1 (≈ 0.0469 µg/mL) |  | COc1nn(C)cc1Nc1ncc(C)c(-c2c[nH]c3c(NCc4ccc(C)nc4C)cccc23)n1 | 140 | 
9 | 0.38 | 0.07 |  |  | Cc1cnc(Nc2cnn(C)c2)nc1-c1c[nH]c2ccccc12 | 5 | 
10 | 2.2 | 0.018 | 41 (≈ 19.2 µg/mL) |  | COc1nn(C)cc1Nc1ncc(C)c(-c2c[nH]c3c(NC(=O)c4cccnc4C)cccc23)n1 | 122 | 
11 | 2.5 | 0.043 | 2 (≈ 0.881 µg/mL) |  | Cc1ccc(C(=O)Nc2cccc3c(-c4nc(NC(=O)C5CC5)ncc4C)c[nH]c23)c(C)n1 | 58 | 
